pIC50: −log10 of the molar value.
Columns and labels:
[1] = tested on: Mus musculus; test: Inhibition against writhing induced by Phenylbenzoquinone in male swiss albino mice at 25 mg/kg; format: functional
How it was run: (§1)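 Mice in groups of 10, fasted overnight, dosed by gastric gavage with compound or vehicle (0.5% Tween 80 in distilled water). PBQ given ip 1 h later (0.15 mL of 0.02% per 10 g body weight). Writhes counted per mouse over the following 15 min. […] Benzylamine salts dosed as free acid.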

[2] = Inhibitory activity against prostaglandin biosynthesis in stimulated chondrocyte cell culture; format: functional
[3] = tested on: Rattus norvegicus; test: Inhibition against adjuvant-induced paw edema at a dose of 25 mg/kg in male Sprague-Dawley rats.; format: functional
How it was run: (§2)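 Male Sprague-Dawley rats (180–200 g), left hindpaw injected intradermally with 0.1 mL Freund's complete adjuvant. Compound or vehicle given by gastric gavage just before FCA (day 0) and at 24 and 48 h. Paw volume read by plethysmometer before FCA and on day 3. Edema is the day 0 to day 3 volume difference, averaged per group.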

[4] = species on record: Mus musculus; test: Inhibition against writhing induced by Phenylbenzoquinone in male swiss albino mice; format: functional; how it was run: as §1
[5] = Partition coefficient (logP); format: physicochemical; details: octanol/water
How it was run: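 Calculated by computer program, not measured experimentally.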

[6] = tested on: Mus musculus; test: Inhibition against writhing induced by Phenylbenzoquinone in male swiss albino mice at 10 mg/kg; format: functional; how it was run: as §1
[7] = tested on: Mus musculus; test: Inhibition against writhing induced by Phenylbenzoquinone in male swiss albino mice; at 25 mg/kg; format: functional; how it was run: as §1
[8] = tested on: Mus musculus; test: Inhibition against writhing induced by Phenylbenzoquinone in male swiss albino mice at 200 mg/kg; format: functional; how it was run: as §1
[9] = tested on: Rattus norvegicus; test: Inhibition against adjuvant-induced paw edema at a dose of 25 mg/kg in Male Sprague-Dawley rats; format: functional; how it was run: as §2

SMILES	inhibition in vivo at 25 mg/kg [1] [%]	pIC50 [2]	inhibition in vivo at 25 mg/kg [3] [%]	ED50 [4] [mg/kg]	logP [5]	other results
C=CC[C@@H]1COC(CC)(CC(=O)O)c2[nH]c3c(C)cccc3c21 (stereo not given in full)	15	< 5.00	31	–	–	–
CCc1cccc2c3c([nH]c12)C(CC)(CC(=O)O)CC[C@H]3Cc1ccccc1 (stereo not given in full)	15	–	6	–	–	–
C=CC[C@@H]1COC(CC)(CC(=O)O)c2[nH]c3c(CCC)cccc3c21 (stereo not given in full)	2	–	36	–	–	–
C=CC[C@H]1COC(CC)(CC(=O)O)c2[nH]c3c(CC)cccc3c21 (stereo not given in full)	–	6.52	–	6.2	4.5	–
CCc1cccc2c3c([nH]c12)C(CC)(CC(=O)O)CC[C@@H]3Cc1ccccc1 (stereo not given in full)	–	–	38	22.3	7.4	–
CCc1cccc2c3c([nH]c12)C(CC)(CC(=O)O)CC[C@@H]3c1ccccc1 (stereo not given in full)	17	–	12	–	–	–
C=CC[C@H]1COC(CC)(CC(=O)O)c2[nH]c3c(CCC)cccc3c21 (stereo not given in full)	–	–	32	9.5	–	–
C=CC[C@H]1CC[C@](CC)(CC(=O)O)c2[nH]c3c(CC)cccc3c21	5	5.40	0	–	–	–
CCC1(CC(=O)O)CC[C@H](Cc2ccccc2)c2c1[nH]c1c(C)cccc21 (stereo not given in full)	–	–	43	3.4	6.9	–
C=CCC[C@H]1CCC(CC)(CC(=O)O)c2[nH]c3c(CC)cccc3c21 (stereo not given in full)	2	–	43	–	–	–
CCc1cccc2c3c([nH]c12)C(CC)(CC(=O)O)CCC3 (stereo not given)	–	7.70	–	–	5.3	–
CCC[C@H]1CCC(CC)(CC(=O)O)c2[nH]c3c(CC)cccc3c21 (stereo not given in full)	15	–	–	–	–	–
C=CC[C@H]1CCC(CC)(CC(=O)O)c2[nH]c3c(CC)cccc3c21 (stereo not given in full)	–	7.82	44	10.6	6.3	–
CCC1(CC(=O)O)CC[C@@H](Cc2ccccc2)c2c1[nH]c1c(C)cccc21 (stereo not given in full)	–	–	24	–	–	inhibition in vivo at 10 mg/kg [6]: 5%
C=CC[C@H]1CCC(CC)(CC(=O)O)c2[nH]c3ccccc3c21 (stereo not given in full)	–	7.30	–	19.6	5.2	–
CCC1(CC(=O)O)OC[C@@H](Cc2ccccc2)c2c1[nH]c1c(C)cccc21 (stereo not given in full)	11	–	40	–	–	–
C=CC[C@H]1CCC(CC)(CC(=O)O)c2[nH]c3c(C)cccc3c21 (stereo not given in full)	–	7.30	–	8.3	5.8	–
CCC1(CC(=O)O)OC[C@H](CCc2ccccc2)c2c1[nH]c1ccccc21 (stereo not given in full)	–	–	0	–	–	inhibition in vivo at 25 mg/kg [7]: 0%
CCc1cccc2c3c([nH]c12)C(CC)(CC(=O)O)CC[C@H]3c1ccccc1 (stereo not given in full)	28	–	37	–	–	–

SMILES	inhibition in vivo at 25 mg/kg [1] [%]	pIC50 [2]	inhibition in vivo at 25 mg/kg [3] [%]	ED50 [4] [mg/kg]	logP [5]	other results
C=CCC[C@@H]1CCC(CC)(CC(=O)O)c2[nH]c3c(CC)cccc3c21 (stereo not given in full)	0	–	16	–	–	–
C=CC[C@H]1CCC(CC)(CC(=O)O)c2[nH]c3c(CCC)cccc3c21 (stereo not given in full)	–	–	39	28.7	6.9	–
C=CC[C@@H]1COC(CC)(CC(=O)O)c2[nH]c3c(CC)cccc3c21 (stereo not given in full)	33	–	55	–	–	–
C=C[C@@H]1CCC(CC)(CC(=O)O)c2[nH]c3c(CC)cccc3c21 (stereo not given in full)	0	–	62	–	–	–
C=CC[C@H]1CC[C@@](CC)(CC(=O)O)c2[nH]c3c(CC)cccc3c21	94	7.82	54	–	–	–
C=CC[C@@H]1COC(CC)(CC(=O)O)c2[nH]c3ccccc3c21 (stereo not given in full)	25	< 5.00	30	–	–	–
CCC1(CC(=O)O)OC[C@@H](CCc2ccccc2)c2c1[nH]c1ccccc21 (stereo not given in full)	–	–	20	–	–	inhibition in vivo at 25 mg/kg [7]: 0%
CCC1(CC(=O)O)CC[C@H](Cc2ccccc2)c2c1[nH]c1ccccc21 (stereo not given in full)	–	7.96	49	1.2	6.2	–
C=CC[C@@H]1CCC(CC)(CC(=O)O)c2[nH]c3c(CC)cccc3c21 (stereo not given in full)	–	–	35	–	–	inhibition in vivo at 200 mg/kg [8]: 23%
C=CC[C@H]1COC(CC)(CC(=O)O)c2[nH]c3ccccc3c21 (stereo not given in full)	21	6.92	–	–	3.3	inhibition in vivo at 25 mg/kg [9]: 46%
CCc1cccc2c3c([nH]c12)C(CC)(CC(=O)O)OC[C@@H]3Cc1ccccc1 (stereo not given in full)	–	–	15	–	5.6	–
CCC1(CC(=O)O)CC[C@@H](Cc2ccccc2)c2c1[nH]c1ccccc21 (stereo not given in full)	4	–	42	–	–	–
CCC1(CC(=O)O)OC[C@H](Cc2ccccc2)c2c1[nH]c1c(C)cccc21 (stereo not given in full)	–	–	47	4.7	5	–
CCc1cccc2c3c([nH]c12)C(CC)(CC(=O)O)CC[C@@H]3CC1CC1 (stereo not given in full)	0	–	19	–	–	–
C=CC[C@H]1COC(CC)(CC(=O)O)c2[nH]c3c(C)cccc3c21 (stereo not given in full)	10	6.70	54	–	4	–
C=C[C@H]1CCC(CC)(CC(=O)O)c2[nH]c3c(CC)cccc3c21 (stereo not given in full)	21	–	30	–	–	–
CCC1(CC(=O)O)OC[C@H](Cc2ccccc2)c2c1[nH]c1ccccc21 (single isomer, unassigned) [DEXPEMEDOLAC]	–	7.64	37	2	4.4	–
CCc1cccc2c3c([nH]c12)C(CC)(CC(=O)O)OCC3 (stereo not given) [ETODOLAC]	–	7.64	–	–	–	–
COc1ccc2c(c1)c(CC(=O)O)c(C)n2C(=O)c1ccc(Cl)cc1 [INDOMETHACIN]	–	7.96	–	1.5	–	–
